Experiments:
[1] = test system: Homo sapiens; experiment: Tmax in healthy human PBMC assessed as intracellular apricitabine triphosphate level at 600 mg, po administered twice daily for 4 days; format: ADME, organism-based; settings: in vivo, 96 h
In short: (§1)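 PBMC were isolated from triplicate day-4 blood samples taken 2, 4, 8, 12 and 24 h after the morning dose, then extracted in 70/30 methanol-Tris-HCl pH 7.4. Triphosphates were separated by anion-exchange SPE with KCl washes, eluted with 500 mM KCl, and dephosphorylated with alkaline phosphatase at 37°C. Quantitation used HPLC-MS/MS with a labelled triphosphate internal standard; LLOQ 0.0592 pmol/10^6 cells. Cmax/Tmax were read by inspection; t1/2 = ln2/λz.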

[2] = test system: Homo sapiens; experiment: Half life in healthy human PBMC assessed as intracellular apricitabine triphosphate level per 10^6 cells at 600 mg, po administered twice daily for 4 days; format: ADME, organism-based; settings: in vivo, 96 h; in short: as §1
[3] = test system: Homo sapiens; experiment: Cmin in healthy human PBMC assessed as intracellular apricitabine triphosphate level per 10^6 cells at 600 mg, po administered twice daily for 4 days; format: ADME, organism-based; settings: in vivo, 96 h
[4] = Cmax in healthy human at 600 mg, po twice daily coadministered with 300 mg, po Lamivudine once daily for 4 days; format: ADME, organism-based; parameters: dose 600 mg, route oral; settings: in vivo
In short: (§2)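 Healthy volunteers took each regimen in random order for 4 days, with washouts of at least 7 days. The day-4 morning dose followed a fast of at least 10 h. Plasma was drawn predose and 0.5–36 h after dosing, and urine was collected to 36 h; both were assayed by validated HPLC. Cmax/Tmax were read from the curves. CLT/F = dose/AUC, CLR = 24-h urinary amount/AUC0-24, Vz/F = dose/(λz·AUC), t1/2 = ln2/λz.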

[5] = test system: Homo sapiens; experiment: AUC (0 to 12 hrs) in healthy human PBMC assessed as intracellular apricitabine triphosphate level per 10^6 cells at 600 mg, po twice daily coadministered with 300 mg, po Lamivudine once daily for 4 days; format: ADME, organism-based; parameters: time < 12 hr, dose 600 mg, route oral; settings: in vivo; in short: as §1
[6] = Renal clearance in healthy human at 600 mg, po administered twice daily for 4 days; format: ADME, organism-based, Kidney; settings: in vivo, read-out: CL_renal (converted); in short: as §2
[7] = test system: Homo sapiens; experiment: Cmax in healthy human PBMC assessed as intracellular apricitabine triphosphate level per 10^6 cells at 600 mg, po twice daily coadministered with 300 mg, po Lamivudine once daily for 4 days; format: ADME, organism-based, Blood; parameters: dose 600 mg, route oral; settings: in vivo, 96 h; in short: as §1
[8] = Tmax in healthy human at 600 mg, po twice daily coadministered with 300 mg, po Lamivudine once daily for 4 days; format: ADME, organism-based; settings: in vivo; in short: as §2
[9] = AUC (0 to 24 hrs) in healthy human at 600 mg, po twice daily coadministered with 300 mg, po Lamivudine once daily for 4 days; format: ADME, organism-based; parameters: dose 600 mg, time < 24 hr, route oral; settings: plasma; in short: as §2
[10] = test system: Homo sapiens; experiment: Ratio of Cmax to Cmin in healthy human PBMC assessed as intracellular apricitabine triphosphate level per 10^6 cells at 600 mg, po twice daily coadministered with 300 mg, po Lamivudine once daily for 4 days; format: ADME, organism-based; settings: in vivo, 96 h
[11] = Apparent terminal half life in healthy human at 600 mg, po administered twice daily for 4 days; format: ADME, organism-based; settings: in vivo; in short: as §2
[12] = test system: Homo sapiens; experiment: Cmax in healthy human PBMC assessed as intracellular apricitabine triphosphate level per 10^6 cells at 600 mg, po administered twice daily for 4 days; format: ADME, organism-based, Blood; parameters: dose 600 mg, route oral; settings: in vivo, 96 h; in short: as §1
[13] = test system: Homo sapiens; experiment: AUC (0 to 12 hrs) in healthy human PBMC assessed as intracellular apricitabine triphosphate level per 10^6 cells at 600 mg, po administered twice daily for 4 days; format: ADME, organism-based; parameters: dose 600 mg, time < 12 hr, route oral; settings: in vivo; in short: as §1
[14] = test system: Homo sapiens; experiment: Apparent total oral clearance in healthy human at 600 mg, po twice daily coadministered with 300 mg, po Lamivudine once daily for 4 days; format: ADME, organism-based; settings: in vivo, 96 h; in short: as §2
[15] = test system: Homo sapiens; experiment: Renal clearance in healthy human at 600 mg, po twice daily coadministered with 300 mg, po Lamivudine once daily for 4 days; format: ADME, organism-based, Kidney; settings: in vivo, 96 h; in short: as §2
[16] = Apparent terminal half life in healthy human at 600 mg, po twice daily coadministered with 300 mg, po Lamivudine once daily for 4 days; format: ADME, organism-based; settings: in vivo; in short: as §2
[17] = test system: Homo sapiens; experiment: Volume of distribution at steady state in healthy human at 600 mg, po administered twice daily for 4 days; format: ADME, organism-based; settings: in vivo, 96 h; in short: as §2
[18] = test system: Homo sapiens; experiment: Half life in healthy human PBMC assessed as intracellular apricitabine triphosphate level per 10^6 cells at 600 mg, po twice daily coadministered with 300 mg, po Lamivudine once daily for 4 days; format: ADME, organism-based; settings: in vivo, 96 h; in short: as §1
[19] = test system: Homo sapiens; experiment: Tmax in healthy human PBMC assessed as intracellular apricitabine triphosphate level at 600 mg, po twice daily coadministered with 300 mg, po Lamivudine once daily for 4 days; format: ADME, organism-based; settings: in vivo, 96 h; in short: as §1
[20] = Apparent total oral clearance in healthy human at 600 mg, po administered twice daily for 4 days; format: ADME, organism-based; settings: in vivo; in short: as §2
[21] = Cmax in healthy human at 600 mg, po administered twice daily for 4 days; format: ADME, organism-based; parameters: dose 600 mg, route oral; settings: in vivo; in short: as §2
[22] = test system: Homo sapiens; experiment: Cmin in healthy human PBMC assessed as intracellular apricitabine triphosphate level per 10^6 cells at 600 mg, po twice daily coadministered with 300 mg, po Lamivudine once daily for 4 days; format: ADME, organism-based; settings: in vivo, 96 h
[23] = AUC (0 to 24 hrs) in healthy human at 600 mg, po administered twice daily for 4 days; format: ADME, organism-based; parameters: dose 600 mg, time < 24 hr, route oral; settings: plasma; in short: as §2
[24] = test system: Homo sapiens; experiment: Volume of distribution at steady state in healthy human at 600 mg, po twice daily coadministered with 300 mg, po Lamivudine once daily for 4 days; format: ADME, organism-based; settings: in vivo, 96 h; in short: as §2
[25] = test system: Homo sapiens; experiment: Ratio of Cmax to Cmin in healthy human PBMC assessed as intracellular apricitabine triphosphate level per 10^6 cells at 600 mg, po administered twice daily for 4 days; format: ADME, organism-based; settings: in vivo, 96 h
[26] = Tmax in healthy human at 600 mg, po administered twice daily for 4 days; format: ADME, organism-based; settings: in vivo; in short: as §2
[27] = AUC (0 to 24 hrs) in healthy human at 300 mg, po administered once daily for 4 days; format: ADME, organism-based; parameters: dose 300 mg, time < 24 hr, route oral; settings: plasma; in short: as §2
[28] = test system: Homo sapiens; experiment: AUC (0 to 12 hrs) in healthy human PBMC assessed as intracellular lamivudine triphosphate level per 10^6 cells at 300 mg, po administered once daily for 4 days; settings: in vivo
[29] = Tmax in healthy human at 300 mg, po once daily coadministered with 600 mg, po apricitabine twice daily for 4 days; format: ADME, organism-based; settings: in vivo; in short: as §2
[30] = test system: Homo sapiens; experiment: Cmax in healthy human PBMC assessed as intracellular lamivudine triphosphate level per 10^6 cells at 300 mg, po administered once daily for 4 days; settings: in vivo, 96 h
[31] = test system: Homo sapiens; experiment: Cmin in healthy human PBMC assessed as intracellular apricitabine triphosphate level per 10^6 cells at 300 mg, po once daily coadministered with 600 mg, po apricitabine twice daily for 4 days; format: ADME, organism-based; settings: in vivo, 96 h
[32] = Tmax in healthy human at 300 mg, po administered once daily for 4 days; format: ADME, organism-based; settings: in vivo; in short: as §2
[33] = test system: Homo sapiens; experiment: Tmax in healthy human PBMC assessed as intracellular apricitabine triphosphate level at 300 mg, po once daily coadministered with 600 mg, po apricitabine twice daily for 4 days; format: ADME, organism-based; settings: in vivo, 96 h; in short: as §1
[34] = AUC (0 to 24 hrs) in healthy human at 300 mg, po once daily coadministered with 600 mg, po apricitabine twice daily for 4 days; format: ADME, organism-based; parameters: time < 24 hr, dose 300 mg, route oral; settings: plasma; in short: as §2
[35] = test system: Homo sapiens; experiment: AUC (0 to 12 hrs) in healthy human PBMC assessed as intracellular lamivudine triphosphate level per 10^6 cells at 300 mg, po once daily coadministered with 600 mg, po apricitabine twice daily for 4 days; settings: in vivo
[36] = test system: Homo sapiens; experiment: Cmin in healthy human PBMC assessed as intracellular lamivudine triphosphate level per 10^6 cells at 300 mg, po administered once daily for 4 days; settings: in vivo, 96 h
[37] = test system: Homo sapiens; experiment: Tmax in healthy human PBMC assessed as intracellular apricitabine triphosphate level at 300 mg, po administered once daily for 4 days; format: ADME, organism-based; settings: in vivo, 96 h, in the assay text read “lamivudine” for “apricitabine”; in short: as §1
[38] = test system: Homo sapiens; experiment: Cmax in healthy human PBMC assessed as intracellular apricitabine triphosphate level per 10^6 cells at 300 mg, po once daily coadministered with 600 mg, po apricitabine twice daily for 4 days; format: ADME, organism-based, Blood; parameters: dose 300 mg, route oral; settings: in vivo, 96 h; in short: as §1
[39] = Cmax in healthy human at 300 mg, po once daily coadministered with 600 mg, po apricitabine twice daily for 4 days; format: ADME, organism-based; parameters: dose 300 mg, route oral; settings: in vivo; in short: as §2
[40] = Cmax in healthy human at 300 mg, po administered once daily for 4 days; format: ADME, organism-based; parameters: dose 300 mg, route oral; settings: in vivo; in short: as §2

Nc1ccn([C@H]2CO[C@@H](CO)S2)c(=O)n1 [APRICITABINE]
Tmax [1]: 3.52 h
t1/2 [2]: 6.22 h
Cmin_PBMC [3]: 0.6 pmol/10^6cells
Cmax [4]: 7110 ng/mL
AUC [5]: 1.98 pmol·h/10^6 cells
CL renal at 96 h [6]: 192 mL/min
Cmax [7]: 0.257 pmol/10^6cells
Tmax [8]: 1.55 h
AUC at 24 h [9]: 65600 ng·h/mL
Ratio [10]: 3.54
half-life [11]: 2.72 h
Cmax [12]: 1.66 pmol/10^6cells
AUC [13]: 13.3 pmol·h/10^6 cells
CL/F [14]: 18.3 L/h
CL renal [15]: 12.2 L/h
half-life [16]: 2.6 h
Vdss [17]: 67.7 L
t1/2 [18]: 5.06 h
Tmax [19]: 3.14 h
CL/F [20]: 283 mL/min
Cmax [21]: 7430 ng/mL
Cmin_PBMC [22]: 0.078 pmol/10^6cells
AUC at 24 h [23]: 70900 ng·h/mL
Vdss [24]: 67.9 L
Ratio [25]: 3.28
Tmax [26]: 1.76 h

Nc1ccn([C@@H]2CS[C@H](CO)O2)c(=O)n1 [LAMIVUDINE]
AUC at 24 h [27]: 15700 ng·h/mL
AUC [28]: 154 pmol·h/10^6 cells
Tmax [29]: 1.02 h
Cmax [30]: 9.83 pmol/10^6cells
Cmin_PBMC [31]: 4.52 pmol/10^6cells
Tmax [32]: 1 h
Tmax [33]: 3.9 h
AUC at 24 h [34]: 15500 ng·h/mL
AUC [35]: 161 pmol·h/10^6 cells
Cmin_PBMC [36]: 4.35 pmol/10^6cells
Tmax [37]: 4.76 h
Cmax [38]: 9.91 pmol/10^6cells
Cmax [39]: 3810 ng/mL
Cmax [40]: 3980 ng/mL

Reference: ChEMBL document CHEMBL1155135, “Effect of Lamivudine on the plasma and intracellular pharmacokinetics of apricitabine, a novel nucleoside reverse transcriptase inhibitor, in healthy volunteers” (Antimicrob Agents Chemother, 2007)
